Laboratory results from ChEMBL document CHEMBL3286364, “Ligand efficiency driven design of new inhibitors of Mycobacterium tuberculosis transcriptional repressor EthR using fragment growing, merging, and linking approaches” (J Med Chem, 2014).

tested on: Mycobacterium tuberculosis; assay: Binding affinity to Mycobacterium tuberculosis EthR assessed as change in melting temperature at 20 uM by thermal shift assay
In short: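 Protein unfolding tracked with SYPRO Orange in a real-time PCR instrument. Ligand at 20 μM in EthR buffer (10 mM Tris/HCl, 300 mM NaCl, 0.1 mM EDTA, pH 7.5). Heated 37 to 85 °C at 0.04 °C/s, fluorescence read at Ex/Em 465/510 nm. ΔTm taken as the holo minus apo melting temperature.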

Row | Structure (SMILES) | ΔTm [°C]
1 | CC(C)CCNS(=O)(=O)c1ccc(-c2cnco2)cc1 | 1.2
2 | O=C(NCCC(F)(F)F)c1ccc(C#CCNS(=O)(=O)c2ccccc2)cc1 | 4.2
3 | CCCCOc1ccc(S(=O)(=O)NCCC(C)C)cc1 | 3.6
4 | CC(C)CCNS(=O)(=O)c1ccc(-n2cccn2)cc1 | 1.9
5 | CCCS(=O)(=O)NCc1nc(-c2ccc(C(=O)NCCC(F)(F)F)cc2)cs1 | 6.6
6 | Cc1nc(-c2ccc(S(=O)(=O)NCCC(F)(F)F)cc2)cs1 | 8.5
7 | Cc1nc(-c2ccc(C(=O)NCCC(F)(F)F)cc2)cs1 | 11.2
8 | CC(C)CCNS(=O)(=O)c1ccc(N2CCCC2=O)cc1 | 0.6
9 | CCOC(=O)c1ccc(S(=O)(=O)NCCC(C)C)cc1 | 4.3
10 | C#CCNS(=O)(=O)c1ccc(I)cc1 | 0.1
11 | CC(C)CCNS(=O)(=O)c1ccc(I)cc1 | 1.9
12 | Cc1nc(-c2ccc(S(=O)(=O)NCCC(C)C)cc2)cs1 | 6.1
13 | CC(=O)Nc1ccc(-c2ccc(S(=O)(=O)NCCC(C)C)cc2)cc1 | 2
14 | CC(C)CCNS(=O)(=O)c1ccc(CCC(C)C)cc1 | 3.2
15 | CC(C)CCNS(=O)(=O)c1ccc(-c2ccc(F)cc2)cc1 | 2.2
16 | Cc1nc(-c2ccc(S(=O)(=O)NCCC(C)(C)C)cc2)cs1 | 2.3
17 | COc1ccc(-c2ccc(S(=O)(=O)NCCC(C)C)cc2)cc1 | 3.7
18 | Cc1nc(-c2ccc(S(=O)(=O)NCCCC(F)(F)F)cc2)cs1 | 6.6
19 | Cc1nc(-c2ccc(S(=O)(=O)NCC(F)(F)F)cc2)cs1 | 6.3

tested on: not listed separately; assay: Solubility in PBS at pH 7.4 after 24 hrs by LC-MS/MS analysis; format: physicochemical
In short: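 10 mM DMSO stock diluted 1:50 into PBS pH 7.4 or MeOH. Shaken 24 h at room temperature, centrifuged, filtered (0.45 μm), diluted tenfold in MeOH. Analysed by LC-MS/MS (SIM or MRM). Solubility from the PBS/MeOH ratio of mass signal areas.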

Row | Structure (SMILES) | solubility at 24 h
20 | O=C(NCCC(F)(F)F)c1ccc(C#CCNS(=O)(=O)c2ccccc2)cc1 | 3 µg/mL
21 | CCCS(=O)(=O)NCc1nc(-c2ccc(C(=O)NCCC(F)(F)F)cc2)cs1 | 1.3 µg/mL
22 | Cc1nc(-c2ccc(S(=O)(=O)NCCC(F)(F)F)cc2)cs1 | 14.5 µg/mL
23 | Cc1nc(-c2ccc(C(=O)NCCC(F)(F)F)cc2)cs1 | 14.7 µg/mL
24 | C#CCNS(=O)(=O)c1ccc(I)cc1 | > 200 µM
25 | Cc1nc(-c2ccc(S(=O)(=O)NCCC(C)C)cc2)cs1 | 6.6 µg/mL

tested on: Mycobacterium tuberculosis; assay: Antimicrobial activity against Mycobacterium tuberculosis H37Rv expressing GFP infected in mouse RAW264.7 cells assessed as concentration required to potentiate 0.1 ug/ml […] to inhibit microbial growth by 50% by fluorescence assay; format: functional, organism-based
In short: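 RAW264.7 macrophages infected with H37Rv-GFP at MOI 1:1 for 2 h at 37 °C with shaking. Extracellular bacilli killed with amikacin (20 μM, 1 h). Infected cells added to compound serial dilutions (ten 2-fold) with ethionamide fixed at 0.1 μg/mL, 5 days at 37 °C, 5% CO2. SYTO 60 stained; confocal imaging gives percent infected cells and cell number. Two replicates averaged.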

Row | Structure (SMILES) | EC50 [µM]
26 | CC(C)CCNS(=O)(=O)c1ccc(-c2cnco2)cc1 | > 10
27 | O=C(NCCC(F)(F)F)c1ccc(C#CCNS(=O)(=O)c2ccccc2)cc1 | 0.23
28 | CCCCOc1ccc(S(=O)(=O)NCCC(C)C)cc1 | > 10
29 | CC(C)CCNS(=O)(=O)c1ccc(-n2cccn2)cc1 | > 10
30 | CCCS(=O)(=O)NCc1nc(-c2ccc(C(=O)NCCC(F)(F)F)cc2)cs1 | 0.32
31 | Cc1nc(-c2ccc(S(=O)(=O)NCCC(F)(F)F)cc2)cs1 | 0.29
32 | Cc1nc(-c2ccc(C(=O)NCCC(F)(F)F)cc2)cs1 | 0.08
33 | CC(C)CCNS(=O)(=O)c1ccc(N2CCCC2=O)cc1 | > 10
34 | CCOC(=O)c1ccc(S(=O)(=O)NCCC(C)C)cc1 | 10
35 | C#CCNS(=O)(=O)c1ccc(I)cc1 | > 10
36 | CC(C)CCNS(=O)(=O)c1ccc(I)cc1 | > 10
37 | Cc1nc(-c2ccc(S(=O)(=O)NCCC(C)C)cc2)cs1 | 5.7
38 | CC(=O)Nc1ccc(-c2ccc(S(=O)(=O)NCCC(C)C)cc2)cc1 | > 10
39 | CC(C)CCNS(=O)(=O)c1ccc(CCC(C)C)cc1 | 6.3
40 | CC(C)CCNS(=O)(=O)c1ccc(-c2ccc(F)cc2)cc1 | > 10
41 | Cc1nc(-c2ccc(S(=O)(=O)NCCC(C)(C)C)cc2)cs1 | > 20
42 | COc1ccc(-c2ccc(S(=O)(=O)NCCC(C)C)cc2)cc1 | > 10
43 | Cc1nc(-c2ccc(S(=O)(=O)NCCCC(F)(F)F)cc2)cs1 | > 2.5
44 | Cc1nc(-c2ccc(S(=O)(=O)NCC(F)(F)F)cc2)cs1 | 7.9

tested on: not listed separately; assay: Inhibition of Mycobacterium tuberculosis EthR assessed as inhibition of EthR-DNA interaction after 3 mins by SPR assay
In short: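 106-bp biotinylated ethA/ethR intergenic DNA immobilised on a streptavidin chip (about 75 RU). An irrelevant 113-bp bla fragment in the reference channel; signal taken as the channel difference. Preincubated 5 min at 37 °C, injected at 20 μL/min for 3 min at 25 °C. Response read at end of injection; IC50 from dose-response.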

Row | Structure (SMILES) | IC50 [µM]
45 | O=C(NCCC(F)(F)F)c1ccc(C#CCNS(=O)(=O)c2ccccc2)cc1 | 3.9
46 | CCCS(=O)(=O)NCc1nc(-c2ccc(C(=O)NCCC(F)(F)F)cc2)cs1 | 0.56
47 | Cc1nc(-c2ccc(S(=O)(=O)NCCC(F)(F)F)cc2)cs1 | 0.55
48 | Cc1nc(-c2ccc(C(=O)NCCC(F)(F)F)cc2)cs1 | 0.4
49 | C#CCNS(=O)(=O)c1ccc(I)cc1 | 160
50 | Cc1nc(-c2ccc(S(=O)(=O)NCCC(C)C)cc2)cs1 | 4.9
